Series [1] deals with Plasmodium falciparum. Put plainly: Antimalarial activity against chloroquine and pyrimethamine resistant Plasmodium falciparum W2 infected in human erythrocytes assessed as reduction in parasite growth incubated for 48 hrs followed by addition of [3H]-hypoxanthine and measured after 24 hrs by Topcount liquid scintillation counting method. It is filed as functional, organism-based. As to conditions: W2, Erythrocyte.

In series [2] the test system is Plasmodium falciparum. The series is described as follows: Antimalarial activity against chloroquine, pyrimethamine, mefloquine and atovaquone- resistant Plasmodium falciparum TM90-C2B infected in human erythrocytes assessed as reduction in parasite growth incubated for 48 hrs followed by addition of [3H]-hypoxanthine and measured after 24 hrs by Topcount liquid scintillation counting method. It is filed as functional, organism-based. The settings on record: Erythrocyte.

Series [3] is described as follows: Aqueous solubility of compound at pH 7.4. The class given is physicochemical. As to conditions: buffer.
The nature of series [4]: Aqueous solubility of compound at pH 2.4. As to conditions: buffer.
Series [5] relates to Plasmodium berghei. The series is described as follows: In vivo antimalarial activity against blood stage Plasmodium berghei transfected with GFP infected in BALB/c mouse assessed as supression of parasitemia at 10 mg/kg, po administered once daily starting from day 3 to 5 post infection and measured at day 6 by Giemsa staining based flow cytometric analysis relative to control. It is filed as functional. In outline: (§1)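 Female BALB/c mice, 4–6 weeks old, five per group, were infected intraperitoneally with 2 × 10^6 P. berghei-GFP-infected red cells. Oral doses of 10 or 50 mg/kg in 0.5% aqueous HEC were given once daily on days 3–5 PI; prodrugs were suspended about 1 min before dosing. Parasitemia was measured by flow cytometry and Giemsa smears. Day-6 percent suppression was calculated versus untreated controls, with Welch-corrected t test.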
(In flow cytometry, cells or beads pass a laser one at a time.)

The subject of series [6] is Plasmodium berghei. Put plainly: In vivo antimalarial activity against blood stage Plasmodium berghei transfected with GFP infected in BALB/c mouse assessed as supression of parasitemia at 50 mg/kg, po administered once daily starting from day 3 to 5 post infection and measured at day 6 by Giemsa staining based flow cytometric analysis relative to control. The class given is functional. An outline of the steps: as §1

The nature of series [7]: Toxicity in BALB/c mouse infected with blood stage Plasmodium berghei assessed as weight loss at up to at 50 mg/kg, po administered once daily starting from day 3 to 5 post infection and measured on day 6. As to conditions: in vivo. The class given is organism-based. An outline of the steps: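 P. berghei-infected BALB/c mice were dosed orally once daily on days 3–5 PI in 0.5% aqueous HEC, at doses up to 50 mg/kg. Body weight of treated animals was monitored for loss.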

A short description of series [8]: AUC (0 to 24 hrs) in BALB/c mouse at 50 mg/kg, po. Also noted: time < 24 hr, route oral, dose 50 mg/kg. It is filed as ADME, organism-based. As to conditions: in vivo. An outline of the steps: (§2)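 Single oral dose in mice, formulated in 0.5% aqueous HEC; doses of 3, 10 or 50 mg/kg. The parent 4(1H)-quinolone was quantified in plasma over time after dosing, with a lower limit of quantification of 1 nM. PK parameters were derived from the plasma concentration profiles.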

A short description of series [9]: Clearance in BALB/c mouse at 50 mg/kg, po. The settings on record: in vivo. The class given is ADME, organism-based. In outline: as §2
Series [10] relates to Plasmodium berghei. Put plainly: In vivo antimalarial activity against blood stage Plasmodium berghei transfected with GFP infected in BALB/c mouse assessed as supression of parasitemia at 10 mg/kg, po administered thrice daily started from 3 days post infection and measured on day 6 by Giemsa staining based flow cytometric analysis relative to control. The class given is functional. As to conditions: time 3 day.

Series [11] can be described thus: Solubility of the compound in 0.5% hydroxyethylcellulose.
The subject of series [12] is Plasmodium berghei. Put plainly: In vivo antimalarial activity against Plasmodium berghei at 20 mg/kg, po administered as single dose in presence of ferroquine. The class given is functional, organism-based.
The test system of series [13] is Plasmodium berghei. The series is described as follows: In vivo antimalarial activity against blood stage Plasmodium berghei transfected with GFP infected in BALB/c mouse assessed as supression of parasitemia at 10 mg/kg, po administered as single dose on 3 days post infection and measured on day 6 by Giemsa staining based flow cytometric analysis relative to control. The class given is functional. The settings on record: time 3 day. An outline of the steps:
(§3)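 Female BALB/c mice, 4–6 weeks old, five per dose group, were infected intraperitoneally with 2 × 10^6 P. berghei-GFP-infected red cells. Each received one oral dose on day 3 PI in 0.5% aqueous HEC; doses ranged 0.01–10 mg/kg. Parasitemia was measured from tail blood by flow cytometry and Giemsa smears. Percent suppression on day 6 PI was calculated versus untreated infected controls, with Welch-corrected unpaired t test.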

The test system of series [14] is Plasmodium berghei. Put plainly: In vivo antimalarial activity against blood stage Plasmodium berghei transfected with GFP infected in BALB/c mouse assessed as supression of parasitemia at 3 mg/kg, po administered as single dose on 3 days post infection and measured on day 6 by Giemsa staining based flow cytometric analysis relative to control. It is filed as functional. The settings on record: time 3 day. An outline of the steps: as §3

The subject of series [15] is Plasmodium berghei. The series is described as follows: In vivo antimalarial activity against blood stage Plasmodium berghei transfected with GFP infected in BALB/c mouse assessed as supression of parasitemia at 1 mg/kg, po administered as single dose on 3 days post infection and measured on day 6 by Giemsa staining based flow cytometric analysis relative to control. The class given is functional. As to conditions: time 3 day. An outline of the steps: as §3

Series [16] concerns Plasmodium berghei. Put plainly: In vivo antimalarial activity against blood stage Plasmodium berghei transfected with GFP infected in BALB/c mouse assessed as supression of parasitemia at 0.3 mg/kg, po administered as single dose on 3 days post infection and measured on day 6 by Giemsa staining based flow cytometric analysis relative to control. The class given is functional. As to conditions: time 3 day. In outline: as §3

Series [17] deals with Plasmodium berghei. The series is described as follows: In vivo antimalarial activity against blood stage Plasmodium berghei transfected with GFP infected in BALB/c mouse assessed as supression of parasitemia at 0.1 mg/kg, po administered as single dose on 3 days post infection and measured on day 6 by Giemsa staining based flow cytometric analysis relative to control. It is filed as functional. The settings on record: time 3 day. In outline:
as §3

For series [18], the system named is Plasmodium berghei. Put plainly: In vivo antimalarial activity against blood stage Plasmodium berghei transfected with GFP infected in BALB/c mouse assessed as supression of parasitemia at 0.03 mg/kg, po administered as single dose on 3 days post infection and measured on day 6 by Giemsa staining based flow cytometric analysis relative to control. The class given is functional. As to conditions: time 3 day. An outline of the steps:
as §3

Series [19] deals with Plasmodium berghei. The series is described as follows: In vivo antimalarial activity against blood stage Plasmodium berghei transfected with GFP infected in BALB/c mouse assessed as supression of parasitemia at 0.01 mg/kg, po administered as single dose on 3 days post infection and measured on day 6 by Giemsa staining based flow cytometric analysis relative to control. It is filed as functional. The settings on record: time 3 day. An outline of the steps: as §3

The subject of series [20] is Plasmodium berghei. The series is described as follows: In vivo antimalarial activity against blood stage Plasmodium berghei transfected with GFP infected in BALB/c mouse assessed as supression of parasitemia at 1 mg/kg, po administered as single dose on 3 days post infection and measured on day 13 by Giemsa staining based flow cytometric analysis relative to control. It is filed as functional. As to conditions: time 10 day. In outline: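 Female BALB/c mice, five per group, were infected with P. berghei-GFP-infected erythrocytes intraperitoneally. Each received a single oral dose of 1 mg/kg in 0.5% aqueous HEC on day 3 PI. Tail-blood parasitemia was followed by flow cytometry and Giemsa smears at 3-day intervals through day 30. Suppression on day 13 PI was calculated relative to untreated infected controls.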

Series [21] can be described thus: AUC (0 to 24 hrs) in BALB/c mouse at 3 mg/kg, po. The class given is ADME, organism-based. Set-up: time < 24 hr, route oral, dose 3 mg/kg. As to conditions: in vivo. An outline of the steps:
as §2

Series [22] in a line: AUC (0 to 24 hrs) in BALB/c mouse at 10 mg/kg, po. The class given is ADME, organism-based. Also noted: time < 24 hr, route oral, dose 10 mg/kg. As to conditions: in vivo. An outline of the steps:
as §2

The nature of series [23]: Clearance in BALB/c mouse at 3 mg/kg, po. It is filed as ADME, organism-based. As to conditions: in vivo. An outline of the steps: as §2
The nature of series [24]: Clearance in BALB/c mouse at 10 mg/kg, po. The class given is ADME, organism-based. As to conditions: in vivo. In outline:
as §2

Series [25] can be described thus: Toxicity in BALB/c mouse infected with blood stage Plasmodium berghei assessed as death at 1 mg/kg, po administered as single dose starting from day 3 post infection and measured on day 13. It is filed as organism-based. As to conditions: in vivo, 240 h, time 10 day. An outline of the steps:
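Female BALB/c mice (4–6 weeks, about 18 g), five per group, infected intraperitoneally with P. berghei (GFP)-parasitized erythrocytes. Given one oral dose on day 3 PI in 0.5% aqueous HEC, freshly solubilized about 1 min before dosing. Tail-vein parasitemia read by flow cytometry and Giemsa smears every third day through day 30. Untreated animals served as controls.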

In brackets after ≈: the same amount, converted by molar mass. Activity calls are given as the source filed them. The calls are words filed in the database; no cut-off is given here.

As to `CN1CCCOC1=O`, the EC50 in the series on Plasmodium falciparum [1] is more than 8320 nM.
Regarding `CCN(CC)C(=O)Oc1c(-c2ccccc2C)c(C)nc2cc(OC)c(Cl)cc12`, the results for the EC50 in the series with Plasmodium falciparum [1] and in the series on Plasmodium falciparum [2] were more than 2290 nM and more than 3550 nM, respectively. Besides, the solubility in series [3] was less than 1 µM.
For `COc1cc2[nH]c(C)c(-c3ccc(C(F)(F)F)cc3)c(=O)c2cc1Cl`, the solubility in series [4] is less than 1 µM. In addition, the Activity in the series with Plasmodium berghei [5] is 11%; in the series with Plasmodium berghei [6], 10%; in series [7], “Non-Toxic”. The AUC in series [8] was found to be 222 µmol·min/L. In series [9], this compound had a clearance of 610 mL/min/kg.
As for `CCCSc1ccc2nc(NC(=O)OC)[nH]c2c1` [ALBENDAZOLE], the solubility in series [3] is 6.1 µM (≈ 1.62 µg/mL); in series [4] it was 100 µM (≈ 26.5 µg/mL).
Regarding `CCN(CC)Cc1cc(Nc2ccnc3cc(Cl)ccc23)ccc1O` [AMODIAQUINE], the Activity with Plasmodium berghei [5] and in the series on Plasmodium berghei [10] was more than 99% throughout.
As to `CNCCCOC(=O)OCOc1c(-c2ccccc2C)c(C)nc2cc(OC)c(Cl)cc12.Cl`, the EC50 with Plasmodium falciparum [1] is 269 nM; in the series with Plasmodium falciparum [2] it was 170 nM. The solubility in [4] was more than 100 µM; in series [11] it was more than 20000 µM. Also, the results for the Activity (with Plasmodium berghei [5]; in the series on Plasmodium berghei [6]; in series [7]) were 52%, 72% and “Non-Toxic”, respectively.
Regarding `c1cc([C@H]2CC[C@]3(CC2)OOC2(O3)C3CC4CC(C3)CC2C4)ccc1OCCN1CCOCC1` (stereo partly drawn), the outcome with Plasmodium berghei [12] was Active.
For the compound `CNCCCOC(=O)OCOc1c(-c2ccc(C(F)(F)F)cc2)c(C)nc2cc(OC)c(Cl)cc12.Cl`, the solubility in series [4] is 600 µM; in series [11], more than 5500 µM. The Activity is 82% in the series on Plasmodium berghei [5], 96% in the series with Plasmodium berghei [6] and “Non-Toxic” in series [7]. The compound also had an AUC in series [8] of 11664 µmol·min/L. The same compound came in with a clearance in series [9] of 7.8 mL/min/kg.
In the case of `CNCCCOC(=O)OCOc1c(-c2ccc(Oc3ccc(OC(F)(F)F)cc3)cc2F)c(C)nc2cc(OC)c(Cl)cc12.Cl`, the solubility in series [11] was more than 5500 µM. For the same compound, the Activity in the series with Plasmodium berghei [13] is on record as more than 99%; in the series with Plasmodium berghei [14], more than 99%; in the series with Plasmodium berghei [15], 97%; in the series on Plasmodium berghei [16], 57%; in the series on Plasmodium berghei [17], less than 1%; with Plasmodium berghei [18], less than 1%. The Activity is less than 1% in the series with Plasmodium berghei [19], 90% with Plasmodium berghei [20] and “Non-Toxic” in series [25]. For the same compound, the AUC came to 4818 µmol·min/L in series [21] and 10269 µmol·min/L in series [22]. The clearance in series [23] is 0.9 mL/min/kg; in [24], 1.4 mL/min/kg.

For orientation: EC50 means the concentration giving half of the maximal effect. Broadly, the solubility is the dissolved amount per volume that the medium holds. A high value points to a readily soluble substance. For orientation: AUC means the area under the concentration-time curve, a measure of exposure. A low value points to low exposure.

For the origin of these results see ChEMBL document CHEMBL5032492, “Aminoalkoxycarbonyloxymethyl Ether Prodrugs with a pH-Triggered Release Mechanism: A Case Study Improving the Solubility, Bioavailability, and Efficacy of Antimalarial 4(1H)-Quinolones with Single Dose Cures” (J Med Chem, 2021).
